Measurements reported in ChEMBL document CHEMBL3525903 (Drug Metab Dispos, 2013).

Key:
Assay type in all cases: ADME, cell-based
[1] = tested on: P-glycoprotein; assay: Permeability assessed as human P-glycoprotein-mediated active membrane transport by measuring apical to basolateral side expressed in pig LLC-PK1 cells by Transwell experiment/liquid scintillation counting; conditions: read-out: permeability
[2] = target: T1, Solute carrier organic anion transporter family member 1B3 (Homo sapiens, UniProt Q9NPD5); assay: Inhibition of OATP1B3 (unknown origin) expressed in HEK293 cells assessed as reduction of [3H]CCK8 substrate uptake at 100 uM by liquid scintillation counting; conditions: hek293, 100 µM
T1 sequence (Q9NPD5 whole entry): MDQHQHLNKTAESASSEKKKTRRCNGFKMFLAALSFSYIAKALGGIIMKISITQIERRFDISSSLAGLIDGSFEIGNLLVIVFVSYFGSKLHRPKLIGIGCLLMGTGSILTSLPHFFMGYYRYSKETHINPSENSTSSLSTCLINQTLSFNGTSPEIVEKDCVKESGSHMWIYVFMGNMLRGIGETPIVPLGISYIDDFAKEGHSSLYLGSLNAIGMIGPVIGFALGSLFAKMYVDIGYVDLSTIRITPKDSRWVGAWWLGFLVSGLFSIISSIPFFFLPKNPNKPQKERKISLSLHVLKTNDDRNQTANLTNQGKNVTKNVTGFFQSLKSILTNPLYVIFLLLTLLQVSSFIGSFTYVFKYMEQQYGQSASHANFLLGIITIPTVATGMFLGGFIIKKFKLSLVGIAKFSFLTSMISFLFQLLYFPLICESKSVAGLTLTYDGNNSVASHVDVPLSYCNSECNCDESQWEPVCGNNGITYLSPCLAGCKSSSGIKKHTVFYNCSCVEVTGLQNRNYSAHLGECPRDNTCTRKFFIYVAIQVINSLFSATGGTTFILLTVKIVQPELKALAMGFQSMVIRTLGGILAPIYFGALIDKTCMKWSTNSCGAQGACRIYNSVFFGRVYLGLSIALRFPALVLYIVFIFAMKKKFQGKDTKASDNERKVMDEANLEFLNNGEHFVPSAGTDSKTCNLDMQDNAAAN
In short: (§1)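 HEK293 cells transiently transfected with OAT, OATP or OCT plasmid (FuGENE6; 24 h, then 24 h more with sodium butyrate), or stable OCTN1/OCTN2 lines; vector-transfected cells as control. Washed, preincubated 15–60 min at 37 °C in modified Krebs-Henseleit/25 mM HEPES buffer. Uptake of radiolabelled substrate, 100 µM inhibitor. Cells lysed in NaOH and counted by scintillation; counts normalised to medium radioactivity and Lowry protein; vector uptake subtracted.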

[3] = target: T2, Broad substrate specificity ATP-binding cassette transporter ABCG2 (Homo sapiens, UniProt Q9UNQ0); assay: Inhibition of human BCRP expressed in MDCK2 cells assessed as reduction of [3H]E-sul substrate transport up to 100 uM by liquid scintillation counting; conditions: mdck-ii
T2 sequence (Q9UNQ0 whole entry): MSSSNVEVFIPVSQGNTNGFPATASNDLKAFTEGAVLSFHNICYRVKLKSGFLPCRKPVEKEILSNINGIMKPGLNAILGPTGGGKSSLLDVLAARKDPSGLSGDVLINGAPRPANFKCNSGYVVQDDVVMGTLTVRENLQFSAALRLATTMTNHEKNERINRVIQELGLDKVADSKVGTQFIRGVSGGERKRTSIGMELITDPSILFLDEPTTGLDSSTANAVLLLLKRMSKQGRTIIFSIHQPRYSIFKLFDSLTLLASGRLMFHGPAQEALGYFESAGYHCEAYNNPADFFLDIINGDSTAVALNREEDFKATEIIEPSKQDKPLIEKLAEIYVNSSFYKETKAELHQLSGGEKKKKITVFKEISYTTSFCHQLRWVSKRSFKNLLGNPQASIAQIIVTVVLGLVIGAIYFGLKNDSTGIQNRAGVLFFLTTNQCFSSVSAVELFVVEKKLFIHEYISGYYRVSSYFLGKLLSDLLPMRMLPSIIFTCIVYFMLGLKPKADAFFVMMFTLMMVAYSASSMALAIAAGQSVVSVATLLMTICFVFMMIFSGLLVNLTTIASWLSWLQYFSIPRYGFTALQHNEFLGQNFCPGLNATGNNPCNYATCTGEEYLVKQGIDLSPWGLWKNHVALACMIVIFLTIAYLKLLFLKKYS
In short: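 Membrane vesicles made from MDCKII cells expressing BCRP or MRP2, and from parental cells (1 μg/μL protein). Run in Tris-sucrose buffer, pH 7.4, with 10 mM MgCl2, creatine phosphokinase and ATP, or AMP as control. Substrates: 0.035 μM [3H]E-sul for BCRP, 2 min; 0.033 μM [3H]E217βG for MRP2, 5 min; both at 37 °C. Stopped ice-cold, filtered, and counted by scintillation.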

[4] = target: T3, Solute carrier organic anion transporter family member 1B1 (Homo sapiens, UniProt Q9Y6L6); assay: Inhibition of OATP1B1 (unknown origin) expressed in HEK293 cells assessed as reduction of [3H]E217betaG substrate uptake at 100 uM by liquid scintillation counting; conditions: hek293, 100 µM; in short: as §1
T3 sequence (Q9Y6L6 whole entry): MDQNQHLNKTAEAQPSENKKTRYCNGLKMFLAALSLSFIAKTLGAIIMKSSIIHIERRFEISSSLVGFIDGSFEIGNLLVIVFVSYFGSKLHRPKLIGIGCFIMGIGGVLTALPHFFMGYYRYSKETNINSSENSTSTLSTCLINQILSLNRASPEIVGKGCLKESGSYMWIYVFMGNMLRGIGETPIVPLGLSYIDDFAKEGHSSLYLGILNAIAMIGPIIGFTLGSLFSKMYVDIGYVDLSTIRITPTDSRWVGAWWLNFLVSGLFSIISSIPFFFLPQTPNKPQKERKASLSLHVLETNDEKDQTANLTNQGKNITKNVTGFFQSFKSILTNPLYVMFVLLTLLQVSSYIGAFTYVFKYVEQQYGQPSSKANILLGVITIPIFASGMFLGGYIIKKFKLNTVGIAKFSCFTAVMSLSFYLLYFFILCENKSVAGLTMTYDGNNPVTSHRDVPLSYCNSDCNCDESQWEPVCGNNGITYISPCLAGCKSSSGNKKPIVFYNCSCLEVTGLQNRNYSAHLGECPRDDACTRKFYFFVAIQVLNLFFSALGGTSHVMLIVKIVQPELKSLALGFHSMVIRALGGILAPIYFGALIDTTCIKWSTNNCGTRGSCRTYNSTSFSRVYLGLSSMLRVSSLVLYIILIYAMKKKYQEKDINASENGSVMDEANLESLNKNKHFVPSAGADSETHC

Compound: CC#CCn1c(N2CCC[C@@H](N)C2)nc2c1c(=O)n(Cc1nc(C)c3ccccc3n1)c(=O)n2C [LINAGLIPTIN]
- Papp A→B [1]: 25.1 ×10⁻⁶ cm/s
- inhibition (INH) [2]: 3.39%
- inhibition (INH) [3]: 24.7%
- inhibition (INH) [4]: 35.5%
